Screens (PubChem)
RanGTP-Imp inh = inhibitors of RanGTP-importin-beta interaction, primary screen, biochemical, FRET, CFP-Ran, YFP-importin-beta, homogeneous; Ran GTPase (GTP-bound) - importin-beta complex; cell-free CFP-Ran/YFP-importin-beta FRET ratio; inhibition, % (no concentration beside the values); hit rate 1.1% among 300,000;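 active = more than half of the replicate wells show a fall in the fluorescence ratio signal beyond about 16%, limit read from the data, passing the limit was not always enough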
Runt-CBFb FRET = inhibitors of RUNX1 Runt–CBFb binding, primary screen, biochemical, FRET, Cerulean-Runt, Venus-CBFb, uHTS | Runt-related transcription factor 1 (Homo sapiens) + Core-binding factor subunit beta … | Cerulean-Runt/Venus-CBFb FRET ratio 530/480, 1 h | inhibition, % at 20 µM | hit rate 0.46% among 220,000 | AID 1496, 2009;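 active = inhibition over about 50% at 20 µM in the single-dose screen, limit read from the data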
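test system = Cerulean-Runt domain fusion protein, energy donor | probe or stimulus = Venus-CBFb binding partner, 100 nM | incubation = two 1 h room-temperature incubations shielded from light | detection = fluorescence energy transfer, 422 nm excitation, 530/480 nm emission | measure = loss of energy transfer signal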
Hck-Nef inh = inhibitors of Nef-activated human Hck kinase, primary screen, biochemical, Z-Lyte FRET, 384-well, Hck-YEEI; Tyrosine-protein kinase HCK (Homo sapiens), P08631; Recombinant Hck-YEEI plus Nef, Z-Lyte FRET kinase assay; inhibition, % at 20 µM; hit rate 0.68% among 220,000; AID 463187, 2010;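 active = Hck-Nef kinase inhibition above about 50%, limit read from the data; inactive = inhibition below that limit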
Target sequence (P08631 whole entry, looked up): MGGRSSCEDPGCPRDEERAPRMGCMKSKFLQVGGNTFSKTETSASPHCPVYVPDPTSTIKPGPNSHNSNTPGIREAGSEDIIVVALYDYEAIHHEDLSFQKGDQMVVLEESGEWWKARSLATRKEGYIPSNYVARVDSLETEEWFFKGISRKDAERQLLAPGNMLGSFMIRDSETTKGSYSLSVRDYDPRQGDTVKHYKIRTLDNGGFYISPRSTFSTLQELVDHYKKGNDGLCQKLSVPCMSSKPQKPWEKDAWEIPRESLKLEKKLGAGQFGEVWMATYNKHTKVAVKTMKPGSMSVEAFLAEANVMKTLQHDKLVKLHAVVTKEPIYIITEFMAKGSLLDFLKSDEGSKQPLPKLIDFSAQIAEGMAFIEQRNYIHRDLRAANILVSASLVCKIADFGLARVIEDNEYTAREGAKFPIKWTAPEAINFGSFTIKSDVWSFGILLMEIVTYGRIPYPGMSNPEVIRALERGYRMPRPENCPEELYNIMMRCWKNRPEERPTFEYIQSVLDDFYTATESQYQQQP
Runt-SMMHC FRET = inhibitors of RUNX1 Runt–CBFb-SMMHC binding, primary screen, biochemical, FRET, Cerulean-Runt, Venus-CBFb-SMMHC, uHTS; Runt-related transcription factor 1 (Homo sapiens) + Core-binding factor subunit beta …; Cerulean-Runt/Venus-CBFb-SMMHC FRET ratio 530/480, 1 h; inhibition, % at 20 µM; hit rate 0.74% among 220,000;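 active = mean inhibition across duplicate retests at 20 µM reaching about 50%, limit read from the data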;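 also: inhibitors lower the FRET ratio by blocking Runt binding to CBFb-SMMHC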
YIC counter = YIC intramolecular FRET probe signal interference, dose response, counter-screen for RanGTP-importin-beta inhibitor project, biochemical, fluorescence FRET; shares compounds with RanGTP-Imp inh; Purified YIC probe, intramolecular FRET ratio YFP/CFP; IC50, µM; hit rate 40% among 1,000; AID 435026, 2010;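 active = fitted half-maximal inhibitory concentration no more than tenfold above the top dose tested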
Numbers stand for hits; . = inactive; ? = inconclusive; / = no result given. Rows were chosen to be rich in hits. Some 1.9% of all compounds tested hit in one or more screens of this group.

SMILES	RanGTP-Imp inh	Runt-CBFb FRET	Hck-Nef inh	Runt-SMMHC FRET	YIC counter
CN1COc2ccc3ccccc3c2C1	.	.	.	.	/
CCN(C(=O)CSc1nc2cc(S(=O)(=O)N(CC)CC)ccc2n1CC)C1CCS(=O)(=O)C1 (stereo unspecified)	.	/	/	/	/
O=C(CSc1nc(-c2ccccc2)nc2c1Cc1ccccc1O2)Nc1ccccc1	.	.	.	.	/
COC(=O)C1=C(C)NC(C)=C(C(=O)OC)C1C(=O)OC(C)C(=O)c1ccccc1 (stereo unspecified)	22	.	.	.	.
COc1ccccc1OCCn1cc(/C=C(\C#N)C(=O)NCc2ccco2)c2ccccc21	.	.	.	.	/
CCOC(=O)c1c(NC(=O)C2CCCCC2)sc2c1CCN(CC)C2	20	/	/	/	.
Cn1c(=O)[nH]c2c(nc(-c3ccc(Cl)cc3)n2C)c1=O	18	/	/	/	32
O=C(NCc1ccc(Cl)cc1)c1ccc2c(=O)n(CC3CCCO3)c(=S)[nH]c2c1 (stereo unspecified)	.	/	/	/	/
COc1ccccc1Nc1c2ccccc2nc2ccccc12	27.2	/	/	/	.
O=C(c1cc2ccccc2oc1=O)N1CCN(CCc2ccccc2)CC1	33	.	.	77	7.3
Cc1ccc2c(c1)C1C=CCC1C(C(=O)O)N2 (stereo unspecified)	.	.	.	.	/
COc1cccc(C(=O)NCc2ccco2)c1OC	.	/	/	/	/
COc1ccc(CCn2c(C)nc3ccccc3c2=O)cc1OC	23	.	.	.	.
Cc1ccc2cc(S(=O)(=O)NCCC(=O)O)ccc2c1	?	.	.	.	/
O=c1[nH]c(C2CCN(S(=O)(=O)c3ccccc3F)CC2)nc2c1nnn2Cc1ccc2c(c1)OCCO2	.	/	/	/	/
Cc1onc(-c2ccccc2Cl)c1C(=O)NC(=S)Nc1ccc(C(C)(C)C)cc1	.	.	.	.	/
OCCC1CN(Cc2cccn2-c2cccnc2)CCN1Cc1ccc(F)cc1 (stereo unspecified)	26.9	.	.	.	.
c1cncc(Nc2c3ccccc3nc3ccccc23)c1	33.9	/	/	/	.
Cc1noc(C)c1CN1C(=O)NC2(CCc3ccccc3C2)C1=O (stereo unspecified)	.	/	.	/	/
COc1ccc2nc(Cl)cc(Cl)c2c1	.	.	.	.	/
CS(=O)(=O)N1CCN(c2ccc([N+](=O)[O-])c(NCc3cccnc3)c2)CC1	.	.	.	.	/
CSc1ccc(/C=C(/Sc2nnc(-c3ccccc3)o2)C(=O)O)cc1	25	.	.	.	41
NC(=O)c1ccc[n+](CC(=O)c2ccc(F)cc2)c1	.	.	.	.	/
c1ccc(-n2cnc3cc(NCc4cccs4)ccc32)cc1	?	.	.	.	/
COC(=O)N(C)C[C@H]1OCc2cn(nn2)CCCC(=O)N([C@@H](C)CO)C[C@H]1C	/	/	/	/	.
SMILES	RanGTP-Imp inh	Runt-CBFb FRET	Hck-Nef inh	Runt-SMMHC FRET	YIC counter
O=C(c1cc(Cl)ccc1OCc1ccccc1)N1CCOCC1	.	/	/	/	/
O=C(Nc1ccccc1C(F)(F)F)c1c(F)cccc1Cl	.	.	.	.	/
CCC(c1nnnn1C1CCCC1)N1CCC(C(N)=O)CC1 (stereo unspecified)	16	.	.	.	.
CC1(C)CC(=O)c2cnc(N3CCc4ccccc43)nc2C1	.	.	.	.	/
CC1=CC2=NC(=O)/C(=C\c3cccn3CCOc3ccccc3C)C(=N)N2O1	.	.	.	.	/
Cc1cccc(N2C(=O)/C(=C/c3cccnc3)SC2=S)c1	19	.	.	.	.
CCCc1cc(=O)oc2c(CN3CCN(C)CC3)c(O)ccc12	.	/	/	/	/
Cc1cc(C)c[n+](-c2nc3ccccc3nc2[N-]S(=O)(=O)c2ccc(Br)s2)c1	30	.	.	78	7.9
Cn1nnnc1SCC(=O)Nc1nn(-c2ccccc2)nc1C(N)=O	18	.	.	.	.
COc1ccc(OCC(=O)Nc2ccc(NC(=O)c3cccs3)c(OC)c2)cc1	.	.	.	.	/
